ChEMBL document CHEMBL1649090, “Discovery of (7R)-14-cyclohexyl-7-{[2-(dimethylamino)ethyl](methyl) amino}-7,8-dihydro-6H-indolo[1,2-e][1,5]benzoxazocine-11-carboxylic acid (MK-3281), a potent and orally bioavailable finger-loop inhibitor of the hepatitis C virus NS5B polymerase” (J Med Chem, 2011)

What was measured:
Hepatitis C virus [1] = assay: Inhibition of HCV1b NS5B delta21 polymerase after 1 hr; type: single protein, Hepatitis C virus subtype 1b
Procedure, shortened: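 Enzyme inhibition IC50 measured on genotype 1b HCV NS5B polymerase truncated by 21 C-terminal residues (ΔC21).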

Hepatitis C virus [2] = assay: Antiviral activity against HCV1b infected in human Huh-7 cells assessed as inhibition of viral RNA replication after 96 hrs by ELISA assay in presence of 10% fetal calf serum; type: functional, organism-based, Hepacivirus hominis; settings: genotype 1b, Huh-7, 96 h
Hepatitis C virus [3] = assay: Antiviral activity against HCV1b infected in human Huh-7 cells assessed as inhibition of viral RNA replication after 96 hrs by ELISA assay in presence of 50% normal human serum; type: functional, organism-based, Hepacivirus hominis; settings: genotype 1b, Huh-7, 96 h
Hepatitis C virus [4] = assay: Ratio of EC50 for HCV1b to EC50 for HCV1b in presence of 50% normal human serum; type: functional, Hepacivirus hominis, genotype 1b
[5] = Fraction unbound in human plasma; type: ADME, cell-free
[6] = Ratio of drug level in liver to plasma in Sprague-Dawley rat liver at 3 mg/kg, po after 6 hrs; type: ADME, organism-based; set-up: dose 3 mg/kg, route oral
Procedure, shortened: (§1)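 Sprague-Dawley rats (n = 3) received the compound as its TFA salt in DMSO/PEG400/water 20%/60%/20%, as a single iv dose of 3 mg/kg or a single oral dose of 3 mg/kg. Liver tissue and plasma concentrations were measured 6 h after the oral dose.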

[7] = Half life in Sprague-Dawley rat at 3 mg/kg, iv; type: ADME, organism-based; set-up: dose 3 mg/kg, route intravenous; settings: in vivo; procedure, shortened: as §1
[8] = Clearance in Sprague-Dawley rat at 3 mg/kg, iv; type: ADME, organism-based; set-up: dose 3 mg/kg, route intravenous; settings: in vivo; procedure, shortened: as §1
[9] = Intrinsic clearance in rat liver microsomes assessed per mg of protein; type: ADME, Microsome
[10] = Intrinsic clearance in human liver microsomes assessed per mg of protein; type: ADME, Microsome
[11] = Volume of distribution in Sprague-Dawley rat at 3 mg/kg, iv; type: ADME, organism-based; set-up: dose 3 mg/kg, route intravenous; settings: in vivo
Procedure, shortened: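 Sprague-Dawley rats (n = 3) received a single 3 mg/kg iv dose, given as the TFA salt, in DMSO/PEG400/water 20%/60%/20%. Plasma clearance, half-life and volume of distribution were derived.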

[12] = Cmax in Sprague-Dawley rat at 3 mg/kg, po; type: ADME, organism-based; set-up: dose 3 mg/kg, route oral; settings: in vivo; procedure, shortened: as §1
[13] = AUC in Sprague-Dawley rat at 3 mg/kg, po; type: ADME, organism-based; set-up: dose 3 mg/kg, route oral; settings: plasma
Procedure, shortened: (§2)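 Single-dose rat PK with the compound given as its TFA salt to Sprague-Dawley rats (n = 3) in DMSO/PEG400/water 20%/60%/20%. Dosing was 3 mg/kg iv and 3 mg/kg po.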

[14] = Drug level in Sprague-Dawley rat liver at 3 mg/kg, po after 6 hrs; type: ADME, organism-based; set-up: dose 3 mg/kg, route oral; settings: read-out: Drug uptake; procedure, shortened: as §1
[15] = Intrinsic clearance in dog liver microsomes assessed per mg of protein; type: ADME, Canis lupus familiaris, Microsome
[16] = Oral bioavailability in Sprague-Dawley rat at 3 mg/kg; type: ADME, organism-based; settings: in vivo; procedure, shortened: as §2

SMILES | IC50 (Hepatitis C virus [1]) [nM] | EC50 (Hepatitis C virus [2]) [nM] | EC50 (Hepatitis C virus [3]) [nM] | Ratio EC50 (Hepatitis C virus [4]) | further results
CC(C)N1CC[C@H](N2CCn3c(c(C4CCCCC4)c4sc(C(=O)O)cc43)-c3ccccc3C2)C1 | 19 | 150 | – | – | –
O=C(O)c1ccc2c(C3CCCCC3)c3n(c2c1)CCCOc1ccccc1-3 | 42 | 2740 | – | – | –
CN(C)CC(=O)N(C)C1COc2ccccc2-c2c(C3CCCCC3)c3ccc(C(=O)O)cc3n2C1 (stereo not drawn) | 31 | 73 | 743 | 10 | fraction unbound [5]: 0.005
CN(C)CCN(C)[C@@H]1COc2ccccc2-c2c(C3CCCCC3)c3ccc(C(=O)O)cc3n2C1 | 35 | 338 | 1680 | 3 | –
CN(C)CCO[C@@H]1COc2ccccc2-c2c(C3CCCCC3)c3ccc(C(=O)O)cc3n2C1 | 19 | 78 | 493 | 6 | –
CN(C)CCO[C@H]1COc2ccccc2-c2c(C3CCCCC3)c3ccc(C(=O)O)cc3n2C1 | 72 | 432 | 1410 | – | –
CC(C)N1CC2(COc3ccccc3-c3c(C4CCCCC4)c4ccc(C(=O)O)cc4n3C2)C1 | 30 | 338 | 590 | – | –
CN(C)CCN1CC2(COc3ccccc3-c3c(C4CCCCC4)c4ccc(C(=O)O)cc4n3C2)C1 | 4 | 80 | 454 | – | –
O=C(O)c1ccc2c(C3CCCCC3)c3n(c2c1)CCCc1ccccc1-3 | 35 | 10400 | – | – | –
CCN(CC)C1CCN(C(=O)Cn2c(-c3ccc(Cl)cc3)c(C3CCCCC3)c3ccc(C(=O)O)cc32)CC1 | 48 | – | – | – | Kp at 6 h [6]: 16
CN(C)CCN1CCn2c(c(C3CCCCC3)c3ccc(C(=O)O)cc32)-c2ccccc2C1 | 27 | – | – | – | half-life [7]: 1.6 h; clearance [8]: 61 mL/min/kg; microsomal CLint [9]: 100 µL/min/mg; microsomal CLint [10]: 5 µL/min/mg; Vd [11]: 5.1 L/kg; Cmax [12]: 200 nM; AUC [13]: 0.7 µM·h; concentration at 6 h [14]: 640 nM; microsomal CLint [15]: 26 µL/min/mg
COc1ccc2c(c1)[C@H]1[C@@H](CCN1CCN(C)C)Cn1c-2c(C2CCCCC2)c2ccc(C(=O)O)cc21 | 4 | 29 | – | – | –
CN1CCN(CCN(C)C2COc3ccccc3-c3c(C4CCCCC4)c4ccc(C(=O)O)cc4n3C2)CC1 (racemic) | 8 | 66 | 581 | 9 | fraction unbound [5]: 0.011
CNC1COc2ccccc2-c2c(C3CCCCC3)c3ccc(C(=O)O)cc3n2C1 (racemic) | 51 | 1030 | 4980 | – | –
CN(C)C1COc2ccccc2-c2c(C3CCCCC3)c3ccc(C(=O)O)cc3n2C1 (racemic) | 32 | 570 | 2110 | 4 | –
NCCNC1COc2ccccc2-c2c(C3CCCCC3)c3ccc(C(=O)O)cc3n2C1 (racemic) | 12 | 591 | 1700 | 4 | –
CN(C)CCNC1COc2ccccc2-c2c(C3CCCCC3)c3ccc(C(=O)O)cc3n2C1 (racemic) | 32 | 173 | 856 | 4 | half-life [7]: 3 h; clearance [8]: 21 mL/min/kg; microsomal CLint [9]: 7 µL/min/mg; microsomal CLint [10]: 5 µL/min/mg; Vd [11]: 3.2 L/kg; Cmax [12]: 300 nM; AUC [13]: 0.9 µM·h; concentration at 6 h [14]: 1300 nM; microsomal CLint [15]: 7 µL/min/mg; Kp at 6 h [6]: 21; bioavailability [16]: 20%
CN(C)CCCNC1COc2ccccc2-c2c(C3CCCCC3)c3ccc(C(=O)O)cc3n2C1 (racemic) | 17 | 258 | 1370 | 4 | –
CN1CCC(NC2COc3ccccc3-c3c(C4CCCCC4)c4ccc(C(=O)O)cc4n3C2)CC1 (racemic) | 21 | 224 | 1130 | 4 | –
COCCNC1COc2ccccc2-c2c(C3CCCCC3)c3ccc(C(=O)O)cc3n2C1 (racemic) | 63 | 2480 | – | – | –
CN(C)C(=O)CNC1COc2ccccc2-c2c(C3CCCCC3)c3ccc(C(=O)O)cc3n2C1 (racemic) | 51 | 766 | > 5000 | – | –
CN(C)CC(=O)NC1COc2ccccc2-c2c(C3CCCCC3)c3ccc(C(=O)O)cc3n2C1 (racemic) | 47 | 170 | 1430 | – | –
CN(C)CCN(C)C1COc2ccccc2-c2c(C3CCCCC3)c3ccc(C(=O)O)cc3n2C1 (racemic) | 15 | 73 | 313 | – | fraction unbound [5]: 0.027
CN1CCN(C2COc3ccccc3-c3c(C4CCCCC4)c4ccc(C(=O)O)cc4n3C2)CC1 (racemic) | 10 | 120 | 361 | – | –
CNCCN(C)C1COc2ccccc2-c2c(C3CCCCC3)c3ccc(C(=O)O)cc3n2C1 (racemic) | 9 | 83 | 550 | – | –
CN(CCN1CCCC1)C1COc2ccccc2-c2c(C3CCCCC3)c3ccc(C(=O)O)cc3n2C1 (racemic) | 11 | 99 | 335 | – | –
CN(CCN1CCOCC1)C1COc2ccccc2-c2c(C3CCCCC3)c3ccc(C(=O)O)cc3n2C1 (racemic) | 10 | 90 | 312 | – | –
CCN(CCN(C)C)C1COc2ccccc2-c2c(C3CCCCC3)c3ccc(C(=O)O)cc3n2C1 (racemic) | 11 | 153 | 1030 | 7 | –
CC(C)N(CCN(C)C)C1COc2ccccc2-c2c(C3CCCCC3)c3ccc(C(=O)O)cc3n2C1 (racemic) | 34 | 138 | 1200 | 7 | –
